From ChEMBL document CHEMBL4396890, “Synthesis, Biological Evaluation, Structure-Activity Relationship, and Mechanism of Action Studies of Quinoline-Metronidazole Derivatives Against Experimental Visceral Leishmaniasis” (J Med Chem, 2019)
Calls of active or inactive are those of the source. No cut-off for these calls is given here.

Assays:
[1] = system: Leishmania donovani; assay: Antileishmanial activity against Leishmania donovani MHOM/IN/80/Dd8 promastigotes infected in ip dosed BALB/c mouse assessed as reduction in parasite load in liver administered once daily for 5 days measured 7 days post dose by giemsa staining-based assay; type: functional, organism-based
Method in brief: (§1)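 Hamster-passaged strain was transformed to promastigotes. Stationary-phase cells (2 × 10^7 in 0.2 mL PBS) were injected into the tail vein of BALB/c mice. From day 15 post-infection, mice received compound ip in 8% DMSO in PBS for 5 consecutive days, 5 mice per group. Mice were killed day 7 post-treatment. Liver and spleen burden was read from Giemsa-stained stamp smears as LDU.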

[2] = system: Leishmania donovani; assay: Antileishmanial activity against Leishmania donovani MHOM/IN/80/Dd8 amastigotes harboring luciferase reporter gene infected in mouse J774 cells at 100 uM by Giemsa staining-based microscopic assay; type: functional, organism-based
Method in brief: (§2)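 Infection of J774 macrophages with L. donovani Dd8 promastigotes at a 1:8 cell:parasite ratio. Compounds were diluted 2-fold in RPMI over 3.125–100 μM final and applied for 48 h. Amastigote inhibition was read by luciferase (RLU) or by Giemsa count of amastigotes per 100 macrophages. IC50 was from dose–response; n = 3 independent experiments done in replicate.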

[3] = system: Leishmania donovani; assay: Antileishmanial activity against Leishmania donovani MHOM/IN/80/Dd8 promastigotes harboring luciferase reporter gene at 100 uM after 48 hrs by MTT assay; type: functional, organism-based
Method in brief: (§3)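 Luciferase-expressing L. donovani Dd8 promastigotes were grown at 24 °C in M199 with 10% heat-inactivated FBS and G418 20 μg/mL. They were exposed to a range of concentrations for 48 h, and viability was read by MTT absorbance as percent of untreated control. IC50 was from dose–response; n = 3 independent experiments done in replicate.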

[4] = system: Leishmania donovani; assay: Antileishmanial activity against Leishmania donovani MHOM/IN/80/Dd8 promastigotes harboring luciferase reporter gene at 100 uM after 48 hrs by Steady-Glo luminescence assay; type: functional, organism-based
Method in brief: (§4)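 Luciferase-expressing L. donovani Dd8 promastigotes were grown at 24 °C in M199 with 10% heat-inactivated FBS and G418 20 μg/mL. They were treated at varied concentrations for 24 and 48 h, and inhibition was read as relative luminescence units versus untreated control. IC50 was from dose–response; screening values are mean ± SD of at least three experiments in duplicate.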

[5] = system: Leishmania donovani; assay: Antileishmanial activity against Leishmania donovani MHOM/IN/80/Dd8 promastigotes harboring luciferase reporter gene at 50 uM after 48 hrs by Steady-Glo luminescence assay relative to control; type: functional; conditions: MHOM/IN/80/Dd8, 48 h; method in brief: as §4
[6] = system: Leishmania donovani; assay: Antileishmanial activity against Leishmania donovani MHOM/IN/80/Dd8 promastigotes harboring luciferase reporter gene after 48 hrs by Steady-Glo luminescence assay; type: functional, organism-based; conditions: for IC50: MHOM/IN/80/Dd8, 48 h; method in brief: as §4
[7] = system: Leishmania donovani; assay: Antileishmanial activity against Leishmania donovani MHOM/IN/80/Dd8 promastigotes harboring luciferase reporter gene after 48 hrs by MTT assay; type: functional, organism-based; conditions: for IC50: MHOM/IN/80/Dd8, 48 h; method in brief: as §3
[8] = system: Leishmania donovani; assay: Antileishmanial activity against Leishmania donovani MHOM/IN/80/Dd8 promastigotes harboring luciferase reporter gene by MTT assay; type: functional, organism-based; conditions: TDE = time-dependent effect; method in brief: as §3
[9] = system: Leishmania donovani; assay: Antileishmanial activity against Leishmania donovani MHOM/IN/80/Dd8 promastigotes harboring luciferase reporter gene after 48 hrs by MTT assay relative to control; type: functional; method in brief: as §3
[10] = system: Leishmania donovani; assay: Antileishmanial activity against Leishmania donovani MHOM/IN/80/Dd8 promastigotes harboring luciferase reporter gene after 48 hrs by Steady-Glo luminescence assay relative to control; type: functional; method in brief: as §4
[11] = system: Leishmania donovani; assay: Antileishmanial activity against Leishmania donovani MHOM/IN/80/Dd8 amastigotes harboring luciferase reporter gene infected in mouse J774 cells at 50 uM after 48 hrs by Giemsa staining-based microscopic assay relative to control; type: functional; conditions: MHOM/IN/80/Dd8, J774, 48 h; method in brief: as §2
[12] = Cytotoxicity against mouse J774 cells assessed as cell viability up to 50 uM measured after 48 hrs by MTT assay relative to control; type: cell-based; conditions: read-out: Activity
Method in brief: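 Vero cells and J774 macrophages were exposed to 12.5−400 μM compound for 48 h. Viability was read by MTT. CC50 was derived from the curve. Mean ± SD, n = 3 experiments in replicate.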

[13] = Stability of the compound in simulated gastric fluid assessed as parent compound remaining measured after 2 hrs by UPLC analysis; type: ADME; conditions: read-out: Stability
Method in brief: (§5)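 Compound incubated 2 h in simulated gastric fluid (pH 1.2) […] or in simulated intestinal fluid (pH 6.5) […]; the percentage of intact compound remaining was reported.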

[14] = Stability of the compound in simulated intestinal fluid assessed as parent compound remaining measured after 2 hrs by UPLC analysis; type: ADME; conditions: read-out: Stability; method in brief: as §5
[15] = Stability in rat plasma assessed as parent compound remaining at 10 ug/ml measured after 2 hrs by UPLC analysis; type: ADME, cell-free; conditions: read-out: Stability
[16] = Stability in rat liver microsomes assessed as parent compound remaining at 10 ug/ml preincubated for 5 mins followed by NADPH addition measured after 60 mins by UPLC analysis; type: ADME, Microsome; conditions: read-out: Stability
Method in brief: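 Compound incubated with rat liver microsomes and the percentage remaining was followed over time up to 60 min. In vitro half-life and related parameters were derived from a plot of the natural log of percent remaining against incubation time.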

[17] = Half life in rat liver microsomes at 10 ug/ml preincubated for 5 mins followed by NADPH addition measured after 60 mins by UPLC analysis; type: ADME, Microsome
Method in brief: (§6)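 Compound was incubated with rat liver microsomes, sampling % remaining up to 60 min. In vitro half-life and related parameters came from a plot of ln(% remaining) versus incubation time.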

[18] = Intrinsic clearance in rat liver microsomes at 10 ug/ml preincubated for 5 mins followed by NADPH addition measured after 60 mins by UPLC analysis; type: ADME, Microsome; conditions: read-out: CLH; method in brief: as §6
[19] = system: Leishmania donovani; assay: Antileishmanial activity against Leishmania donovani MHOM/IN/80/Dd8 promastigotes infected in BALB/c mouse assessed as reduction in parasite load in spleen at 50 mg/kg, ip administered once daily for 5 days measured 7 days post dose by giemsa staining-based assay relative to control; type: functional; set-up: scale not given: the % may be the effect or the level left; method in brief: as §1
[20] = system: Leishmania donovani; assay: Antileishmanial activity against Leishmania donovani MHOM/IN/80/Dd8 promastigotes infected in BALB/c mouse assessed as reduction in parasite load in liver at 50 mg/kg, ip administered once daily for 5 days measured 7 days post dose by giemsa staining-based assay relative to control; type: functional; set-up: scale not given: the % may be the effect or the level left; method in brief: as §1
[21] = system: Leishmania donovani; assay: Antileishmanial activity against Leishmania donovani MHOM/IN/80/Dd8 promastigotes infected in BALB/c mouse assessed as reduction in parasite load in spleen at 200 mg/kg, ip administered once daily for 5 days measured 7 days post dose by giemsa staining-based assay relative to control; type: functional; set-up: scale not given: the % may be the effect or the level left; method in brief: as §1
[22] = Toxicity in BALB/c mouse infected with Leishmania donovani MHOM/IN/80/Dd8 promastigotes assessed as death at 12.5 to 200 mg/kg, ip administered once daily for 5 days measured up to 7 days post dose; type: organism-based; conditions: in vivo
Method in brief: (§7)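 BALB/c mice (20 ± 2 g) were infected by tail-vein injection of 2 × 10^7 stationary-phase promastigotes. At day 15 they received ip doses in 8% DMSO/PBS for 5 consecutive days and were killed at day 7 post-treatment. Survival, general health and body weight were monitored; 5 mice per group.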

[23] = Toxicity in BALB/c mouse infected with Leishmania donovani MHOM/IN/80/Dd8 promastigotes assessed as effect on health at 12.5 to 200 mg/kg, ip administered once daily for 5 days measured up to 7 days post dose; type: organism-based; conditions: in vivo; method in brief: as §7

Cc1cc(-c2cccc(OCCn3c([N+](=O)[O-])cnc3C)c2)nc2ccccc12
Activity [1]: Dose-dependent effect
inhibition [2]: Active
inhibition [3]: Active
inhibition [4]: Active
inhibition at 50 µM [5]: 94.7%
inhibition [6]: Dose-dependent effect
IC50 [6]: 9.54 µM
inhibition [7]: Dose-dependent effect
IC50 [7]: 9.4 µM
inhibition [8]: Tde
Imax [9]: >93%
Imax [10]: >93%
inhibition at 50 µM [11]: > 93%
viability at 48 h [12]: > 92%
remaining at 2 h [13]: 84.7%
remaining at 2 h [14]: 11.4%
remaining at 2 h, 10 ug/ml [15]: 68.2%
remaining at 1 h, 10 ug/ml [16]: 72.8%
half-life at 10 ug/ml [17]: 2.18 h
microsomal CLint at 10 ug/ml [18]: 10.7 µL/min/mg
Activity [19]: >50%
Activity [20]: >50%
Activity [21]: 54.14%
Activity [22]: Non-Toxic
Activity [23]: Non-Toxic

Cc1cc(-c2ccc(OCCn3c([N+](=O)[O-])cnc3C)cc2)nc2ccccc12
Activity [1]: Dose-dependent effect
inhibition [2]: Active
inhibition [3]: Active
inhibition [4]: Active
inhibition at 50 µM [5]: 94.4%
inhibition [6]: Dose-dependent effect
IC50 [6]: 5.42 µM
inhibition [7]: Dose-dependent effect
IC50 [7]: 5.3 µM
inhibition [8]: Tde
Imax [9]: >93%
Imax [10]: >93%
inhibition at 50 µM [11]: > 93%
viability at 48 h [12]: > 92%
remaining at 2 h [13]: 83.6%
remaining at 2 h [14]: 43.6%
remaining at 2 h, 10 ug/ml [15]: 88.5%
remaining at 1 h, 10 ug/ml [16]: 76%
half-life at 10 ug/ml [17]: 2.5 h
microsomal CLint at 10 ug/ml [18]: 9.3 µL/min/mg
Activity [19]: >80.3%
Activity [20]: >82.3%
Activity [21]: 82.2%
Activity [22]: Non-Toxic
Activity [23]: Non-Toxic
